Assay results gathered from unrelated publications.
Compare with care: the assays were run in different laboratories.
Target: Calcium/calmodulin-dependent protein kinase type II subunit gamma (CAMK2G, Homo sapiens, UniProt Q13555)

COc1cc(Cl)c(C(=O)N[C@@H](CN[C@H]2CC[C@@H](N)CC2)Cc2ccc(C#N)cc2)cc1-c1ccc(CN[C@H](C)c2ccc(C)cc2)o1
remaining activity (enzyme activity; inhibitor; 1 µM): 87%

CN([C@@H]1CCc2c(CC(=O)O)c3cc(S(C)(=O)=O)ccc3n2C1)S(=O)(=O)c1ccc(F)cc1
remaining binding (cell-free assay; competition with immobilised ligand; 1 µM): 100%

Cc1ccc(C(=O)NCc2ccsc2)cc1C#Cc1cn(C(C)C)c2ncnc(N)c12
activity vs control (enzyme activity; inhibitor; 1 µM): 101%

O=C1CCc2cc(Nc3cc(OC4CCOCC4)c([N+](=O)[O-])cc3Cl)ccc2N1
remaining binding (cell-free assay; competition with immobilised ligand; 1 µM): 100%

COc1cc(-c2cc(-c3ccc(N4CCNCC4)cc3)cnc2C)cc(OC)c1OC
inhibition (enzyme activity; inhibitor; 0.1 µM): 1%

CC(C)(C)c1nc(-c2cccc(NS(=O)(=O)c3c(F)cccc3F)c2F)c(-c2ccnc(N)n2)s1
remaining activity (enzyme activity; inhibitor; radiometric; 1 µM): 102%

COc1ccc2c(O[C@@H]3C[C@H]4C(=O)N[C@]5(C(=O)O)CC5/C=C\CCCCC[C@H](NC(=O)OC5CCCC5)C(=O)N4C3)cc(-c3csc(NC(=O)C(C)C)n3)nc2c1C (some centres unmarked)
remaining binding (cell-free assay; competition with immobilised ligand; 1 µM): 100%

Cc1ccc(C(=O)Nc2ccc(CN3CCN(C)CC3)c(C(F)(F)F)c2)cc1C#Cc1cnc2cccnn12
remaining signal (cell-free assay; 23.5 nM): 98%

CS(=O)(=O)c1cc(C2(NC(=O)c3cncc4c3cnn4-c3ccc(F)cc3)CC2)ccn1
remaining binding (cell-free assay; competition with immobilised ligand; 1 µM): 72%

CNC(=O)c1cc(Oc2ccc(NC(=O)Nc3ccc(Cl)c(C(F)(F)F)c3)cc2)ccn1
inhibition (cell-free assay; 10 µM): 78%

N#CCCc1ccc2c(c1)-c1[nH]c3ccc([N+](=O)[O-])cc3c1CC(=O)N2
remaining signal (cell-free assay; 0.5 µM): 66%

C[C@@H]1CN(c2cc(-c3nn(C)c4ccc(OC5(C)CC5)cc34)ncn2)C[C@H](C)O1
remaining binding (cell-free assay; competition with immobilised ligand; 1 µM): 90%

Cc1ccc(NC(=O)c2ccc(C)c(C(F)(F)F)c2)cc1C#Cc1nn(C2CCC(O)CC2)c2ncnc(N)c12 (centres unmarked)
remaining signal (cell-free assay; 10 µM): 90%

O=C(NC[C@@H]1[C@H]2CN(C(=O)OCc3cc(C(F)(F)F)cc(C(F)(F)F)c3)C[C@@H]12)c1ccc2[nH]nnc2c1
remaining binding (cell-free assay; competition with immobilised ligand; 1 µM): 85%

CCCS(=O)(=O)Nc1ccc(F)c(C(=O)c2c[nH]c3ncc(-c4ccc(Cl)cc4)cc23)c1F
inhibition (enzyme activity; inhibitor; 1 µM): < 10%

O=C(Nc1cnn(-c2csc(C(=O)NC3COC3)c2)c1)Nc1c(F)cccc1Cl
remaining activity (enzyme activity; inhibitor; 5 µM): 90.1%

C[C@@H]1CCN(C(=O)CC#N)C[C@@H]1N(C)c1ncnc2[nH]ccc12
remaining signal (cell-free assay; 0.5 µM): 127%

O=C(Nc1nccs1)C(c1cc(F)ccc1O)N1Cc2ccccc2C1=O (centres unmarked)
inhibition (enzyme activity; inhibitor; 1 µM): 9%

CS(=O)(=O)CCNCc1ccc(-c2ccc3ncnc(Nc4ccc(OCc5cccc(F)c5)c(Cl)c4)c3c2)o1
remaining signal (cell-free assay; 0.5 µM): 111%

CCCOc1ccc(OC)c(F)c1C(=O)c1ccc(C(=O)N[C@@H]2CNC[C@H]2NC(=O)c2ccc3[nH]ncc3c2)cc1
remaining activity (enzyme activity; inhibitor; 10 µM): 79%
